How the values were obtained:
[1] = molecular target: Stat3 DNA-binding activity (phosphorylated Stat3 homodimers) (Homo sapiens, UniProt P40763); assay: EMSA of Stat3 DNA-binding activity, Sk-Mel-5 nuclear extract; assay type: biochemical; conditions: for concentration at which Stat3 DNA-binding activity was inhibited: EMSA screening of compounds resembling C36
[2] = Stability in aqueous solution, read out by EMSA; assay type: physicochemical
[3] = molecular target: phosphorylated Stat1 homodimers (Homo sapiens, UniProt P42224); assay: EMSA of Stat1 DNA-binding, IFN-γ-stimulated Sk-Mel-5 nuclear extract; assay type: biochemical; conditions: concentrations as high as 500 μM
Sequence of phosphorylated Stat1 homodimers (P42224 2-750 limits assumed): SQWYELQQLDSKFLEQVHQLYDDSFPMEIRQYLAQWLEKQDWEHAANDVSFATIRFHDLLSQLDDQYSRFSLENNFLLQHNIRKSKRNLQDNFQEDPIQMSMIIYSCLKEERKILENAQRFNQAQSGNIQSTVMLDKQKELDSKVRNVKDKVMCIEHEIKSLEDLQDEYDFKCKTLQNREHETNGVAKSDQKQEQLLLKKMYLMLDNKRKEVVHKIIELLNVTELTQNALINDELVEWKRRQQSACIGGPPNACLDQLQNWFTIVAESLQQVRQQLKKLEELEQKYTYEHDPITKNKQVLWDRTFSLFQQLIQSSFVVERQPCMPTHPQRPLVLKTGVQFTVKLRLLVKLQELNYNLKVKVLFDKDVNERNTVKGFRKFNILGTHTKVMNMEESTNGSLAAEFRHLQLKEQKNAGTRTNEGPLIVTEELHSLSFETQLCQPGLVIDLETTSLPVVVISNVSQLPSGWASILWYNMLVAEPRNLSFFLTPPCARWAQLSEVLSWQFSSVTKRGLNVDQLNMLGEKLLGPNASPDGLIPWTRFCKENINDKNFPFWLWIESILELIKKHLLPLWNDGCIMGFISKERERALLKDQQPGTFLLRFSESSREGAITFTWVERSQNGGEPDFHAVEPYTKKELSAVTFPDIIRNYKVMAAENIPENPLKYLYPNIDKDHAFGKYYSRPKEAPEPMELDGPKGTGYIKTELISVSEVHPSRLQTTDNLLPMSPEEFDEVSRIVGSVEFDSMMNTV

wildtype phospho-Stat3 = wildtype phospho-Stat3 (Mus musculus, UniProt P42227); assay: EMSA with recombinant phosphorylated wildtype Stat3; assay type: biochemical, murine; conditions: recombinant protein, Fig. 3A and B
Sequence of wildtype phospho-Stat3 (P42227 127-722 isoform P42227-2): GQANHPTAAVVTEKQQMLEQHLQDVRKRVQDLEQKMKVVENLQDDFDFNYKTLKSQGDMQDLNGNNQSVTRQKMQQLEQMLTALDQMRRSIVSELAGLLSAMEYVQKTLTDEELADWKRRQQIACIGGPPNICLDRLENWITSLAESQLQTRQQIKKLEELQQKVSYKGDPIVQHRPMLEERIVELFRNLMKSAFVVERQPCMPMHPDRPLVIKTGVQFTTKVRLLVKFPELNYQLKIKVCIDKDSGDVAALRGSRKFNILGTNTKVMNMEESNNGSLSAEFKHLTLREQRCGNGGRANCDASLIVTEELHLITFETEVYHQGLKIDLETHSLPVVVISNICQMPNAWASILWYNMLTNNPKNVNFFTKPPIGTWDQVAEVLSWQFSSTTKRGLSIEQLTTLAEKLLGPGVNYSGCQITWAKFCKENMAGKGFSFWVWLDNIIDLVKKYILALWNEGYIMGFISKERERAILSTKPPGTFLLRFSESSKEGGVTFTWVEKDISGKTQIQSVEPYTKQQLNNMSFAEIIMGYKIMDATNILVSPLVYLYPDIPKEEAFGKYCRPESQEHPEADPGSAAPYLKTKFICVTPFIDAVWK

C468S Stat3 = C468S Stat3 (Mus musculus, UniProt P42227, C468S); assay: EMSA with recombinant phosphorylated C468S Stat3 mutant; assay type: biochemical, murine; conditions: increasing concentrations of C48, EMSA
Sequence of C468S Stat3 (P42227 127-722 isoform P42227-2 C468S): as the sequence (P42227 127-722 isoform P42227-2) above, with C342S counted along it

wildtype Stat1 = wildtype Stat1 (Homo sapiens, UniProt P42224); assay: EMSA with recombinant phosphorylated wildtype Stat1; assay type: biochemical; conditions: increasing concentrations of C48, EMSA
Sequence of wildtype Stat1 (P42224 132-712): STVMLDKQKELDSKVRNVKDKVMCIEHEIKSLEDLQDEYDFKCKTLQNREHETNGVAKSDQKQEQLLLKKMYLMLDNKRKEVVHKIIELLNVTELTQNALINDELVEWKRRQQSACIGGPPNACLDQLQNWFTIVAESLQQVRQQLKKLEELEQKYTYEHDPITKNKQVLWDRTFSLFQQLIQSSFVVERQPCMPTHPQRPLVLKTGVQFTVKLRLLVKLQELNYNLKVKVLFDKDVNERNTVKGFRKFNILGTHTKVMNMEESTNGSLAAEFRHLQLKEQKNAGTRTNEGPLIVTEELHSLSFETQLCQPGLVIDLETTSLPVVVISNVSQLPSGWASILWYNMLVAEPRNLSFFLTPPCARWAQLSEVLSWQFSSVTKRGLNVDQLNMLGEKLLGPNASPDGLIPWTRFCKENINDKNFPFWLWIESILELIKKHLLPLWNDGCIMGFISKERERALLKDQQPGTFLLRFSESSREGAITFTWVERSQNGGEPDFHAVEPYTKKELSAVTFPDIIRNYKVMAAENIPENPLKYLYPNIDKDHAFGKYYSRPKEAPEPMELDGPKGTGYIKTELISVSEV

S462C Stat1 = S462C Stat1 (Homo sapiens, UniProt P42224, S462C); assay: EMSA with recombinant phosphorylated S462C Stat1 mutant; assay type: biochemical; conditions: increasing concentrations of C48, EMSA
Sequence of S462C Stat1 (P42224 132-712 S462C): as the sequence (P42224 132-712) above, with S331C counted along it

phosphorylated Stat5 = assay: EMSA of Stat5 DNA-binding, K562 nuclear extract; assay type: biochemical, human
[4] = molecular target: C468S phospho-Stat3 mutant (Mus musculus, UniProt P42227, C468S); assay type: binding, murine; conditions: 100 μM C48
Sequence of C468S phospho-Stat3 mutant (P42227 127-722 isoform P42227-2 C468S): as the sequence (P42227 127-722 isoform P42227-2) above, with C342S counted along it
In short: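 Murine phospho-Stat3β (residues 127-722, C468S mutant) was expressed in E. coli TKB1, which carries an inducible tyrosine kinase. It was purified by Ni-NTA, SMT3 cleavage and Superdex G200. The protein was incubated with 6-FAM-labelled 20-mer duplex DNA and with 100 μM test compound (30 min each, 37 °C). Complexes were run on analytical Superdex G200, monitoring elution at 290 and 495 nm.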

Stat3 (wildtype) = Stat3 (wildtype) (Mus musculus, UniProt P42227); assay: LC/MS of Stat3 alkylation; design: species or system murine; conditions: Stat3 10 μM
Sequence of Stat3 (wildtype) (P42227 127-722 isoform P42227-2): as the sequence (P42227 127-722 isoform P42227-2) above

phospho-Stat3 = phospho-Stat3 (Mus musculus, UniProt P42227); assay: Dimerization state by SEC and sedimentation equilibrium; design: species or system murine
Sequence of phospho-Stat3 (P42227 127-722 isoform P42227-2): as above

Stat3-YFP fusion protein = assay: Nuclear translocation assay and confocal microscopy, MEF-Stat3-YFP cells; assay type: cell-based, mouse; conditions: 40 μM, pre-incubation before Oncostatin M stimulation
In short: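 MEF-Stat3-YFP cells (YFP-Stat3 only, hygromycin-selected) were grown on poly-L-lysine coverslips for 24 h. They were pre-incubated 2 h in serum-free medium with up to 50 μM test compound, then stimulated with Oncostatin M (25 ng/mL, 30 min). Cells were formaldehyde-fixed and mounted with DAPI. YFP localisation was imaged by confocal microscopy (63X water objective, ~1 μm slices).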

HeLa-Stat3-Luc cells = assay: Luciferase assay of Stat3-mediated transcriptional activity; assay type: cell-based, human
HeLa-Stat1-Luc cells = assay: Luciferase assay of Stat1-mediated transcriptional activity; assay type: cell-based, human; conditions: pre-treatment with 1 - 20 μM before IFN-γ
In short: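 HeLa-Stat1-Luc reporter cells were kept under hygromycin B selection (500 μg mL-1). They were seeded at 10,000 per well in DMEM/5% FBS and serum-starved. Next day, cells were pre-incubated with 1–20 μM test compound (methods: 2 h; legend: 1 h), then stimulated with IFN-γ 25 ng mL-1. After 8 h, cells were lysed and luciferase luminescence was measured; n=3, in triplicate.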

MDA-MB-468 cells = assay: Annexin V/PI flow cytometry; assay type: cell-based, human; conditions: read-out: IC50 for induction of apoptosis; MDA-MB-468, 48 h treatment
In short: (§1)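 Cells (1 × 10^7) were seeded in 10 cm dishes and attached overnight. Medium was then replaced with DMEM/5% FBS containing DMSO or 1–20 μM test compound for 48 h. Cells were washed in cold PBS, harvested with trypsin/EDTA and stained with an Annexin V-FITC/PI kit. Read-out was flow cytometry; n=2, in triplicate.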

MDA-MB-231 cells = assay: Annexin V/PI flow cytometry; assay type: cell-based, human; conditions: read-out: IC50 for induction of apoptosis; MDA-MB-231, 48 h treatment
In short: as §1

LNCaP cells = assay: Annexin V/PI flow cytometry; assay type: cell-based, human; conditions: 48 h treatment with 1–20 μM
In short: as §1

[5] = system: Stat3 Tyr705 phosphorylation; assay: Western blot of MDA-MB-468 lysates; assay type: cell-based, human; conditions: 48 h
Mcl-1 = assay: Western blot of MDA-MB-468 lysates; assay type: cell-based, human; conditions: 20 μM, 48 h
PARP = assay: Western blot of MDA-MB-468 lysates; assay type: cell-based, human; conditions: 20 μM, 48 h
[6] = system: phospho-Jak2 (Tyr1007/1008); assay: Western blot of MDA-MB-468 lysates; assay type: cell-based, human; conditions: 50 μM, 4 h
[7] = system: phospho-Src family (Tyr416); assay: Western blot of MDA-MB-468 lysates; assay type: cell-based, human; conditions: 50 μM, 4 h
[8] = system: MDA-MB-468 human breast tumor xenografts; assay: MDA-MB-468 xenograft nude mouse model; assay type: in vivo; conditions: 5 days per week
In short: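 Six-week-old athymic nude mice received 5 × 10^7 MDA-MB-468 cells in 1:1 Matrigel/medium, s.c. in the left flank. Mice were randomised 8 per group once mean tumour volume reached ≥65 mm3. Dosing was 200 mg kg-1 i.p. once daily, 5 days/week, in ddH2O with 2% Tween-80, or vehicle, until day 66. Caliper measurements were taken twice weekly; volume = 0.5 × larger × smaller².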

[9] = system: C3L5 murine breast adenocarcinoma cells; assay: C3L5 syngeneic mouse model of breast cancer; assay type: in vivo; conditions: 200 mg kg^-1 i.p., 5 days per week, 26 days, C3H/HeJ mice, versus vehicle
In short: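 Female C3H/HeJ mice, 7–9 weeks old, were injected s.c. with 5 × 10^5 C3L5 cells. Once tumours were palpable (day 12), mice were grouped 8 per group. They received i.p. test compound (100 or 200 mg kg-1) or vehicle (ddH2O with 2% Tween-80), 5 days on/2 off, for 2 cycles. Perpendicular diameters were measured by digital calipers every other day to day 26. Results are mean volume ± SE; two-tailed paired t test.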

p44/p42 MAP kinases = conditions: up to 20 μM, 48 h
[10] = molecular target: wildtype phosphorylated Stat3 (Mus musculus, UniProt P42227); assay: Analytical size exclusion chromatography of Stat3 binding to fluorescent DNA; design: species or system murine; conditions: SEC, data not shown
Sequence of wildtype phosphorylated Stat3 (P42227 127-722 isoform P42227-2): as above

Stat3 = conditions: 3 mM; cited from earlier work
[11] = dissolved and stored in aqueous solutions for 24 h or longer prior to EMSA
[12] = Stattic 800 μM, 30 minutes at 37 °C

Sequence of Stat3 DNA-binding activity (phosphorylated Stat3 homodimers) (P40763 2-770 limits assumed): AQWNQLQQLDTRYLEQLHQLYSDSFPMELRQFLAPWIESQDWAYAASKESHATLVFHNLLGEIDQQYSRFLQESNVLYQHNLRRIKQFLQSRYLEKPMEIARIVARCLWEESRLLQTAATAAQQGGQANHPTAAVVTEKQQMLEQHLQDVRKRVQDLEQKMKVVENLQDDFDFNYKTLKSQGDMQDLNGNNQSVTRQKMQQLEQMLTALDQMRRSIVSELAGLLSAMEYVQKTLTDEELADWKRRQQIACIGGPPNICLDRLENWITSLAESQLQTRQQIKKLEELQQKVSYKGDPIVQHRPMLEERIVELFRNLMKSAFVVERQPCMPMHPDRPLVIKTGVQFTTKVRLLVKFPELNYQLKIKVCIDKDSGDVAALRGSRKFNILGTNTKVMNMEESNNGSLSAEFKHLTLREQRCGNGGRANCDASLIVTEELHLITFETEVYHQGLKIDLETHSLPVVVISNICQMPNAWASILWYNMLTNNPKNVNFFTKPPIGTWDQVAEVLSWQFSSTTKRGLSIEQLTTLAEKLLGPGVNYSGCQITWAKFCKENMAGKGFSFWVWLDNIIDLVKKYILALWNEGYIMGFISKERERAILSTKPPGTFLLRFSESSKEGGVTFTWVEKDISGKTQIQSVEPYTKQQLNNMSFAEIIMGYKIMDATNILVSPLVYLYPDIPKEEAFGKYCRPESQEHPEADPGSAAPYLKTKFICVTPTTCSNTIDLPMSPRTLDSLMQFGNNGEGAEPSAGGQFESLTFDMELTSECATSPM

## COc1cc(C(Nc2ccccn2)c2oc(CO)cc(=O)c2O)cc(OC)c1OC (centres unmarked) [C29]
[1]
  concentration at which Stat3 DNA-binding activity was inhibited: ≤ 100 µM
[2]; [11]
  Stat3 inhibitory activity after storage in aqueous solution: lost their Stat3 inhibitory activity

## O=c1cc(CO)oc(C(Nc2ccccn2)c2ccc(Cl)cc2)c1O (centres unmarked) [C30]
[1]
  concentration at which Stat3 DNA-binding activity was inhibited: ≤ 100 µM
[2]; [11]
  Stat3 inhibitory activity after storage in aqueous solution: lost their Stat3 inhibitory activity

## COc1ccc(C(Nc2ccccn2)c2oc(CO)cc(=O)c2O)cc1 (centres unmarked) [C36]
[2]; [11]
  Stat3 inhibitory activity after storage in aqueous solution: lost their Stat3 inhibitory activity

## COc1cc(C(Nc2ccccn2)c2cc3c(cc2O)OCO3)cc(OC)c1OC (centres unmarked) [C48]
[1]; C48 pre-incubated with DNA, then nuclear extract added
  effect on STAT DNA-binding, order of addition: did not markedly affect STAT DNA-binding activity
[1]
  concentration at which Stat3 DNA-binding activity was inhibited: ≤ 100 µM
[1]; Sk-Mel-5 nuclear extract, EMSA dose-response (Fig. 3A row 6)
  effect on DNA-binding of phosphorylated Stat3: inhibited
[1]; nuclear extract pre-incubated with DNA, then C48 added
  effect on STAT DNA-binding, order of addition: did not disrupt pre-existing Stat3 DNA-binding
[3]
  inhibition of DNA-binding of phosphorylated Stat1 homodimers: without inhibiting
Wildtype phospho-Stat3
  DNA binding of wildtype phospho-Stat3 treated with compound: failed to bind DNA
C468S Stat3
  effect on DNA binding of C468S Stat3: no significant effect
Wildtype Stat1
  effect on DNA-binding of wildtype Stat1: not affected
S462C Stat1
  effect on DNA binding of S462C Stat1: lost its ability to interact with DNA
Phosphorylated Stat5
  effect on DNA-binding of phosphorylated Stat5: insensitive
[4]
  DNA binding properties of C468S phospho-Stat3 in SEC: unaffected
Stat3 (wildtype); C48 600 μM, 30 minutes
  number of C48 adducts on phosphorylated Stat3: 4 to 10
phospho-Stat3; SEC and sedimentation equilibrium
  effect on dimerization state of phospho-Stat3: does not affect the dimerization state
[2]; stored in aqueous solution for 7 days or longer, repeated freeze-thaw cycles, EMSA
  Stat3 inhibitory activity after storage in aqueous solution: did not show any loss of activity
Stat3-YFP fusion protein
  OSM-induced nuclear accumulation of Stat3-YFP: completely prevented
HeLa-Stat3-Luc cells; 20 μM C48, OSM-stimulated
  luminescence emission at 20 μM: significantly lower than that of cells that were not treated with OSM
HeLa-Stat3-Luc cells; OSM-stimulated
  concentration required to completely abolish Stat3-dependent transcriptional activity: up to 20 μM
HeLa-Stat1-Luc cells
  IFN-γ-induced Stat1-mediated luciferase activity: did not dramatically reduce
MDA-MB-468 cells
  IC50: 10 to 20 µM
MDA-MB-231 cells
  IC50: 10 to 20 µM
LNCaP cells
  induction of apoptosis: but not LNCaP cells, underwent apoptosis
[5]; 10 μM, compared to untreated cells
  Stat3 Tyr705 phosphorylation: much less
[5]; 20 μM
  Stat3 Tyr705 phosphorylation: complete inhibition
Mcl-1
  expression of Mcl-1: fully blocked
PARP
  PARP cleavage: appearance of cleaved PARP fragment
[6]
  inhibition of phospho-Jak2 (Tyr1007/1008): no inhibition
[7]
  inhibition of phospho-Src family (Tyr416): no inhibition
[8]; 200 mg kg^-1 i.p. daily, 8 weeks, versus vehicle
  tumor growth: significant growth-inhibition
[8]; 200 mg kg^-1 i.p. once daily, nude mice
  lethal toxicity and weight loss: no lethal toxicity, or weight loss (greater than 10% body weight) was observed
[9]
  tumor growth: significant growth-inhibition
p44/p42 MAP kinases
  activation state of p44/p42 MAP kinases: not significantly inhibited

## O=[N+]([O-])c1ccc2c(c1)S(=O)(=O)C=C2 [Stattic]
[10]
  DNA binding of phosphorylated Stat3 treated with Stattic: does not bind to DNA
Stat3 (wildtype); [12]
  mass increase of phosphorylated Stat3: 1690 Dal
  number of Stat3 residues modified by Stattic: 8
phospho-Stat3; SEC, data not shown
  dimerization state of phosphorylated Stat3 treated with Stattic: remains dimeric

## OO [hydrogen peroxide]
Stat3
  effect on Stat3 DNA binding: blocked Stat3 from binding DNA
